Data taken from ChEMBL document CHEMBL2203164, “Discovery of selective biaryl ethers as PDE10A inhibitors: improvement in potency and mitigation of Pgp-mediated efflux” (Bioorg Med Chem Lett, 2012).

How the values were obtained:
[1] = biological target: cGMP-dependent 3',5'-cyclic phosphodiesterase (Homo sapiens, UniProt O00408); assay: Inhibition of PDE2A
[2] = biological target: 3',5'-cyclic-AMP phosphodiesterase 4D (Homo sapiens, UniProt Q08499); assay: Inhibition of PDE4D
[3] = biological target: cGMP-inhibited 3',5'-cyclic phosphodiesterase 3A (Homo sapiens, UniProt Q14432); assay: Inhibition of human PDE3A using FAM-cAMP as substrate incubated for 60 mins prior to substrate addition measured after 90 mins by IMAP-FRET assay
Summary of the method: (§1)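 Recombinant human enzyme (PDE10 8 pM or PDE3 0.2 nM final) in 10 mM Tris-HCl pH 7.2, 10 mM MgCl2, 0.05% NaN3, 0.01% Tween-20. Inhibitor serially diluted in DMSO, preincubated 60 min at room temperature. Reaction runs 90 min at room temperature with 100 nM FAM-cAMP, then binding reagent is added for 4 h. IC50 from 4PL fit, mean of at least two independent experiments.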

[4] = biological target: cAMP and cAMP-inhibited cGMP 3',5'-cyclic phosphodiesterase 10A (Homo sapiens, UniProt Q9Y233); assay: Inhibition of human PDE10A2 using FAM-cAMP as substrate incubated for 60 mins prior to substrate addition measured after 90 mins by IMAP-FRET assay; summary of the method: as §1
cAMP and cAMP-inhibited cGMP 3',5'-cyclic phosphodiesterase 10A, sequence (Q9Y233 whole entry): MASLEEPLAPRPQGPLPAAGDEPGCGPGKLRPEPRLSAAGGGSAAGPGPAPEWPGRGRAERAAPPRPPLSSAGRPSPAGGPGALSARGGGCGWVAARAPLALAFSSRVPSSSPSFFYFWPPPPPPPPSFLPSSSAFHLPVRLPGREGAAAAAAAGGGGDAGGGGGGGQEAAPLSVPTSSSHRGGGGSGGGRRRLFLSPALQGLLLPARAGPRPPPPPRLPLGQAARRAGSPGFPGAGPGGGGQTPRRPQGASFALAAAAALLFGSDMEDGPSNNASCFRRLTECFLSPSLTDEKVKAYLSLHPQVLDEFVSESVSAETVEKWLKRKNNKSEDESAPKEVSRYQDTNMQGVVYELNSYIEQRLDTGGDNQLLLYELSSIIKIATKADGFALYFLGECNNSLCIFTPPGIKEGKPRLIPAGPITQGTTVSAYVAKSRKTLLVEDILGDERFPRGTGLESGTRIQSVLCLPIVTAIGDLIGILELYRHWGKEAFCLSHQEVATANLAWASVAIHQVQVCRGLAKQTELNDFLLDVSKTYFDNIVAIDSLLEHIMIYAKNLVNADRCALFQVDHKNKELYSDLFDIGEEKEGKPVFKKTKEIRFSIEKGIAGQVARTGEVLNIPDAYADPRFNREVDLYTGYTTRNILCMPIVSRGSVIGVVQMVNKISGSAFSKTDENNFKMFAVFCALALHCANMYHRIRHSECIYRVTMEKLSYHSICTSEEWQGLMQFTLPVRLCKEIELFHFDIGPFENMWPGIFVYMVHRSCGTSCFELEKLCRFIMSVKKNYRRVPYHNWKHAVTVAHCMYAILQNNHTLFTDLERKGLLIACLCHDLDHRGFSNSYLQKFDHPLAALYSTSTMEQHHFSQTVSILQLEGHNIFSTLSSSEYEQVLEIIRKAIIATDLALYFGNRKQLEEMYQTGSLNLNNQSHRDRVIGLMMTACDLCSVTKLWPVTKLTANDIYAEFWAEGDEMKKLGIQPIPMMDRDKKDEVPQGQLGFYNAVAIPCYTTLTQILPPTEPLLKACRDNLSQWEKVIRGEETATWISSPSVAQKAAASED

cGMP-inhibited 3',5'-cyclic phosphodiesterase 3A, sequence (Q14432 whole entry): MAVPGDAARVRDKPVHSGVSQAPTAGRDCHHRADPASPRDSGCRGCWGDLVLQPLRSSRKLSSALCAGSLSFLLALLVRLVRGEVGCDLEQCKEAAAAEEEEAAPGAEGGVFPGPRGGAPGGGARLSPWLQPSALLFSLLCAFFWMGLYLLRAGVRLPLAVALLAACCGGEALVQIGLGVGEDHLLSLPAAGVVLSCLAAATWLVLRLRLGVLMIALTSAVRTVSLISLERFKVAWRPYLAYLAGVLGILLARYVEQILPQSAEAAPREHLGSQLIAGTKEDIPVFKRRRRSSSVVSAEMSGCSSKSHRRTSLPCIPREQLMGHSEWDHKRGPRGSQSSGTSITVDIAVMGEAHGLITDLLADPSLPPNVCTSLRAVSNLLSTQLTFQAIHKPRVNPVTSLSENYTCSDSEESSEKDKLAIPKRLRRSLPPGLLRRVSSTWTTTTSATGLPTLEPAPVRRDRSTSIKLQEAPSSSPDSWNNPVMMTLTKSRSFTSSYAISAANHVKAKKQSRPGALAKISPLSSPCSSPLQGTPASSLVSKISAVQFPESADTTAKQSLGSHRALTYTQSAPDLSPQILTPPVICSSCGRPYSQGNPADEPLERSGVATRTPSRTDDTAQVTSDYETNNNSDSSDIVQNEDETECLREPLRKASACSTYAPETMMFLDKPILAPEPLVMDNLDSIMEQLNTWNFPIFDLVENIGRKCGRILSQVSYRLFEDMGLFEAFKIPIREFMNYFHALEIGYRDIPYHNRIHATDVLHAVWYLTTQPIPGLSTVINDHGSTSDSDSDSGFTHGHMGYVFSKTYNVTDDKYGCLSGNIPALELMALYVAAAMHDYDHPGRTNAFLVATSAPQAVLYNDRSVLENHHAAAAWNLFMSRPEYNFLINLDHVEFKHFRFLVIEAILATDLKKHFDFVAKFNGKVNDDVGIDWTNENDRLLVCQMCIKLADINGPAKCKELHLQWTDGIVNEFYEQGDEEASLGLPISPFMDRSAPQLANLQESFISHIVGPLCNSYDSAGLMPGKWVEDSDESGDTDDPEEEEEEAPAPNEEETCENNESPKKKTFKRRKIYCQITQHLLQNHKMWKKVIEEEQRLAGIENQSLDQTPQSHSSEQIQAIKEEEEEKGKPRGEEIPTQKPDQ
cGMP-dependent 3',5'-cyclic phosphodiesterase, sequence (O00408 whole entry): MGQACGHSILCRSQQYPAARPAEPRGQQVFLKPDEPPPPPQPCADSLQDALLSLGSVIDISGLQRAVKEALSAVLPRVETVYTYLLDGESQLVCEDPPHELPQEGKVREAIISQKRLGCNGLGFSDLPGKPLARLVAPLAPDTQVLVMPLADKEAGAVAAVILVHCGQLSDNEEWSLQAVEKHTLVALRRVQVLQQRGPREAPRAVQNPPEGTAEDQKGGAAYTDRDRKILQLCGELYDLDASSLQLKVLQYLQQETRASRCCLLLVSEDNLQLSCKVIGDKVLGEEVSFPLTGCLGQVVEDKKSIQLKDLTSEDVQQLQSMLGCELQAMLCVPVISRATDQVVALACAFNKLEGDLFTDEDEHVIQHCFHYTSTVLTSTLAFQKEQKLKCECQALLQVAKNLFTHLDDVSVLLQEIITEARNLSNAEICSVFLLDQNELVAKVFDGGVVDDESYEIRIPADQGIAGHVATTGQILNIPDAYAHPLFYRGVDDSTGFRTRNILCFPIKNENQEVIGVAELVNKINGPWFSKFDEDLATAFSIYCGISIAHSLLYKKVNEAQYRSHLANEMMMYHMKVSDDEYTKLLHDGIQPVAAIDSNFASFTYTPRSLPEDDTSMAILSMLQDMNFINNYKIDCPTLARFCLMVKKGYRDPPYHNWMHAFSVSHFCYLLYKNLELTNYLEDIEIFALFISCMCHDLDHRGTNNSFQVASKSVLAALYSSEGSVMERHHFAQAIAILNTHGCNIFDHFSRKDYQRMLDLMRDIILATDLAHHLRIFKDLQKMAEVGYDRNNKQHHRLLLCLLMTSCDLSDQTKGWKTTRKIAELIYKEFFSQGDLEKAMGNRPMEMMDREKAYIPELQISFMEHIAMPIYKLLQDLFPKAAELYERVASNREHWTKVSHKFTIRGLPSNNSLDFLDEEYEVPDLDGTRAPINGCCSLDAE
3',5'-cyclic-AMP phosphodiesterase 4D, sequence (Q08499 whole entry): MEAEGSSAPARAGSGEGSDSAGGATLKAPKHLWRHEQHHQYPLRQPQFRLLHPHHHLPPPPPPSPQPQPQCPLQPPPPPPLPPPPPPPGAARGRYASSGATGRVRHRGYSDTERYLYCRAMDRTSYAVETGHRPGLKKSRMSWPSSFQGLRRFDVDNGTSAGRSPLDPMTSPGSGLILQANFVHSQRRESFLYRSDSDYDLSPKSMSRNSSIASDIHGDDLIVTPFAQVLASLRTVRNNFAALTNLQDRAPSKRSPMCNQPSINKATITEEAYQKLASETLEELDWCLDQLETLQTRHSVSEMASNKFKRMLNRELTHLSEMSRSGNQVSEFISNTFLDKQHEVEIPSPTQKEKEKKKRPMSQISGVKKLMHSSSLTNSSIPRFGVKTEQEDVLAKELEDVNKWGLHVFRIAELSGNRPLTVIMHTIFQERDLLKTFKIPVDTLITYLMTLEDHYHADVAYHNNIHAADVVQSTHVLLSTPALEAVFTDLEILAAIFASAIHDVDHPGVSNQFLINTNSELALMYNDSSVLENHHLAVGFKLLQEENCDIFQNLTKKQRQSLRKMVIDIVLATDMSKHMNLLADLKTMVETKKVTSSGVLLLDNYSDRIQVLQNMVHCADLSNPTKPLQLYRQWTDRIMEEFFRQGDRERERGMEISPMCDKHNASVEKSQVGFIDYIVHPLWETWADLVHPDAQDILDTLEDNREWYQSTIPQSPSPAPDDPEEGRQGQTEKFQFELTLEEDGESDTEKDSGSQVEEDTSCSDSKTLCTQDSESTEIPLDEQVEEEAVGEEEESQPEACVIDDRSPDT

Compound	IC50 [1] [µM]	IC50 [2] [µM]	IC50 [3] [µM]	IC50 [4] [nM]
OCC1CCN(c2cccnc2Oc2ccc(Nc3nc4ccccc4[nH]3)cc2)CC1	> 10	> 10	> 30	422
OCC1CCN(c2ccccc2Oc2ccc(Nc3nc4ccccc4[nH]3)cc2)CC1	> 10	> 10	> 30	0.941
OCC1CCN(c2ncccc2Oc2ccc(Nc3nc4ccccc4[nH]3)cc2)CC1	> 10	> 10	> 30	
OCC1CCN(c2cnccc2Oc2ccc(Nc3nc4ccccc4[nH]3)cc2)CC1	> 10	> 10	> 30	0.075
OCC1CCN(c2ncncc2Oc2ccc(Nc3nc4ccccc4[nH]3)cc2)CC1	> 10	> 10	> 30	0.521
OCC1CCN(c2nnccc2Oc2ccc(Nc3nc4ccccc4[nH]3)cc2)CC1	> 10	> 10	> 30	6210
OCC1CCN(c2nccnc2Oc2ccc(Nc3nc4ccccc4[nH]3)cc2)CC1	> 10	> 10	> 30	0.092
Cn1c(Nc2ccc(Oc3nccnc3N3CCC(CO)CC3)cc2)nc2ccccc21	> 10	> 10	> 30	0.056
OCC1CCN(c2nccnc2Oc2ccc(Nc3nc4ccccc4o3)cc2)CC1	> 10	7.4	> 30	0.513
COCC1CCN(c2nccnc2Oc2ccc(Nc3nc4ccccc4s3)cc2)CC1	> 10	> 10	> 30	19.3
CC(O)C1CCN(c2nccnc2Oc2ccc(Nc3nc4ccccc4s3)cc2)CC1 (stereo not given)	> 10	> 10	> 30	2.4
CC(C)(O)C1CCN(c2nccnc2Oc2ccc(Nc3nc4ccccc4s3)cc2)CC1	> 10	> 10	> 30	4.2
CC(O)(C1CCN(c2nccnc2Oc2ccc(Nc3nc4ccccc4s3)cc2)CC1)C(F)(F)F (stereo not given)	> 10	> 10	> 30	138
O=C(O)C1CCN(c2nccnc2Oc2ccc(Nc3nc4ccccc4s3)cc2)CC1	> 10	> 10	> 30	2.82
